Rows were chosen to be rich in hits. Some 4.6% of all compounds tested hit in one or more screens of this group.
TAAR1 antag – human TAAR1 antagonism; Q96RJ0; CHO RD-HGA16 TAAR1, Fluo-8 calcium fluorescence, antagonist; actives 1.5% (n = 360,000); inhibition, % at 3 µM; AID 624466;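 active means inhibition above a per-plate cutoff, the mean inhibition of test compounds on that plate plus 3 SD, cut at about 49% in these data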;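 further: 0% = DMSO plus EC80 beta-PEA response and 100% = DMSO alone without agonist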
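Material: CHO RD-HGA16 cells bearing hTAAR1; compound dosing: one-point dosing, 3 µM nominal final; schedule: dye loading 75 min at 37 °C, then 30 min room temperature; measured by: calcium fluorescence with Fluo-8; control set: vehicle and agonist controls; replication: n of 1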
GPR7 antag – blocks human GPR7 receptor signaling | P48145 | GPR7-expressing cells, fluorescence antagonist assay | inhibition, % at 4.4 µM | actives 1.1% (n = 290,000); in the data active means inhibition above about 16%, passing the limit was not always enough;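 further: cells stimulated with the agonist NPW; 0% = agonist with vehicle and 100% = vehicle without agonist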
TAAR1 ag – agonists of human TAAR1; actives 0.99% (n = 360,000); CHO RD-HGA16 TAAR1, Fluo-8 calcium fluorescence; vehicle wells 0%, saturating PEA agonist 100%; activation, % at 3 µM; AID 624467; Q96RJ0;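 active means activation above the mean activation of all test compounds in the run plus 3 SD, cut at about 38% in these data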
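System: CHO-derived RD-HGA16 cells with stable Gα16 and human TAAR1. Times: 17-24 h plating, Fluo-8 75 min 37 °C, 30 min RT. Measured by: calcium-sensitive Fluo-8 signal, excitation 470-495, emission 515-575 nm. Read-out basis: % activation relative to PEA EC100 response. Control set: DMSO and PEA EC100. Repeats: no replicates (n 1).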
OX1R antag-1 – blocks the human orexin 1 receptor | OX1R-expressing cells, FRET antagonist read-out | inhibition, % at 6.6 µM | actives 1.8% (n = 330,000); in the data active means inhibition mostly above about 38%, no sharp cut-off; inactive means mostly below about 40%;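 further: 0% = agonist challenge alone and 100% = reference antagonist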
Target sequence (O43613 whole entry, looked up): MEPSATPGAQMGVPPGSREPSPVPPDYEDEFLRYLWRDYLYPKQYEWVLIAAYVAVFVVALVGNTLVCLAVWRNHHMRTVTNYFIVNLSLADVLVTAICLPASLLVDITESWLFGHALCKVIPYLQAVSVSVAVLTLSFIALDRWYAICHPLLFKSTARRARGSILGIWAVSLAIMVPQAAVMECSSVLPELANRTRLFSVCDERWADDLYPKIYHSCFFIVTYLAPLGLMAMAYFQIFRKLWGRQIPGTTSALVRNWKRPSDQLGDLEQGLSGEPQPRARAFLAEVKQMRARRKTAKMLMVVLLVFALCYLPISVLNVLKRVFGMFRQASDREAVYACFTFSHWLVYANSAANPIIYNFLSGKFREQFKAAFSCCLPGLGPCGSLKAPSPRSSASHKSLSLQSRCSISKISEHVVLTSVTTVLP
OX1R antag-2 – blocks the human orexin 1 receptor; actives 0.43% (n = 330,000); inhibition, % at 5 µM; O43613; AID 434989; CHO/OX1R cells, Fluo-8 calcium fluorescence, orexin A;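 active means inhibition above its plate's threshold, mean inhibition of all tested compounds on the plate plus 3 SD, cut at about 37% in these data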;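 further: 0% = orexin A challenge wells and 100% = SB-334867-A antagonist wells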
CHO parental Ca – counter-screen for OX1R antagonists: effect in parental CHO cells | parental CHO-K1, ATP-induced calcium, Fluo-8 fluorescence | inhibition, % at 5.6 µM | actives 0.63% (n = 330,000) | AID 463079;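 active means inhibition above that plate's mean sample inhibition plus 3 SD, cut at about 26% in these data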;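 further: 0% = ATP-challenged DMSO wells and 100% = DMSO wells without ATP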
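Assay system – parental CHO cells · Reagent – ATP stimulus · Detection – intracellular calcium via Fluo-8 no-wash fluorescent dye · Evaluation – percent inhibition of ATP-evoked calcium rise, normalized to controls · Controls – ATP wells versus no-ATP DMSO wells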
* = called active by the depositor; x = not tested or not shown.

SMILES	TAAR1 antag	GPR7 antag	TAAR1 ag	OX1R antag-1	OX1R antag-2	CHO parental Ca
O=C1C=C(c2ccc3ccccc3c2)C[C@@H](c2ccc(F)cc2)C1	20.6	x	8.0	7.2	-32.8	-38.2
CC(C)(C)C(c1nc2ccccc2[nH]1)n1c(-c2cc(Cl)cc(Cl)c2)nc2ccccc21 (stereo unspecified)	-24.6	x	-1.4	x	x	x
CCc1nc2ccc(C(=O)NCCC(C)C)cn2c1N(C)Cc1ccc(OC)cc1	-5.1	x	-2.1	x	x	x
O=[N+]([O-])c1ccc(S(=O)(=O)N(CC(O)CN2CCCCC2)c2ccccc2)cc1 (stereo unspecified)	4.3	4.5	2.5	47.5*	-1.9	-15.0
COc1cc(C(=O)N(Cc2ccccc2)c2cccc(C)c2)ccc1OCC(=O)N1CCOCC1	-15.1	x	3.7	x	x	x
COc1cccc2sc(NNC(=O)COc3ccccc3)nc12	-23.1	-0.1	4.8	33.3	-13.2	-12.2
O=C(Nc1cccc(F)c1)Nc1ccc2c(c1)CCC2	14.1	-4.4	0.8	24.4	-1.6	22.2
CCOC(=O)CCCCCCCCC(=O)Nc1ccc(-n2[nH]c(=O)cc2C)cc1	2.1	x	44.4*	x	x	x
COc1cc(CNC2CCCC2)cc(Cl)c1OCc1ccccc1F	26.8	8.6	39.0*	15.4	6.4	20.9
C=C(C)COc1ccc(-c2[nH]ncc2-c2ccc(OC)cc2)c(O)c1	18.7	1.2	-1.2	17.9	-6.2	41.6*
Cc1cc(SCC(=O)Nc2cccc(S(=O)(=O)NC3=NCCCCC3)c2)nc2ccccc12	49.0*	1.6	10.9	47.2	-20.8	-0.3
O=C(O)c1cnc2[nH]c3ccccc3n2c1=O	1.4	-5.7	1.1	4.3	1.5	-6.3
Cc1cc(Cl)ccc1OCC(=O)Nc1ccncc1	5.4	4.7	9.8	16.0	7.7	49.5*
COCCn1c(C)cc(C(=O)CSc2nc(C)cc(C)c2C#N)c1C	17.2	-11.9	6.3	26.6	-0.8	10.1
CC(=O)c1sc(N/N=C/c2cccc(O)c2)nc1C	-2.1	11.7	20.4	29.6	-20.7	-9.0
O=C(CN1C(=O)NC(c2ccccc2)(c2ccccc2)C1=O)NCc1ccc(F)cc1	-4.7	x	8.7	40.5*	21.4	-20.9
Cc1ccccc1NC(=O)N(O)C1(C#N)CCCCC1	13.3	x	0.5	x	x	x
CC(C)N1CCC2(CC1)N=C(c1ccc3c(c1)OCO3)CC(c1cc(Cl)ccc1O)N2 (stereo unspecified)	48.3	5.0	17.9	87.1*	67.7*	38.3
CCCNC(=O)c1ccc(N2CCC3(CC2)CC(c2cccc(Br)c2)=NO3)c([N+](=O)[O-])c1	50.7*	27.1	5.1	40.3	7.4	15.8
C=C(C)COc1ccc(-c2[nH]ncc2-c2ccc(OC)c(OC)c2)c(O)c1	49.5*	3.3	2.5	23.9	15.8	0.9
C=CCN(CC=C)Cc1cc(=O)oc2cc(C)cc(C)c12	-54.6	x	-3.5	x	x	x
CCCCCCCCN1C(=O)[C@H](CC(=O)NCCCCc2ccccc2)C[C@@]2(C(=O)OC)CCCCC=C12	-25.8	x	7.2	x	x	x
COc1cc(NC(=O)CSc2nnnn2C2CCCC2)cc(OC)c1	5.8	1.9	0.6	4.8	-13.6	-4.6
Cc1cc(N2CCNC[C@H]2C)ccc1N1CCS(=O)(=O)CC1	5.0	x	1.9	x	x	x
C[C@H](CO)N1C[C@H](C)[C@@H](CN(C)Cc2ccc3c(c2)OCO3)Oc2cc(Br)ccc2S1(=O)=O	50.0*	x	1.4	x	x	x
SMILES	TAAR1 antag	GPR7 antag	TAAR1 ag	OX1R antag-1	OX1R antag-2	CHO parental Ca
O=C(NCCc1ccc(Cl)cc1)C1CC(=O)N(CCc2ccccc2)C1 (stereo unspecified)	-20.3	16.3	13.3	-3.2	-1.2	-10.7
N/C(=N\OC(=O)c1cc([N+](=O)[O-])ccc1Cl)c1ccccn1	-20.2	-16.2	10.2	46.2	-6.9	-5.4
COc1ccccc1OCCSc1nc2ccccc2n1CCO	15.7	-4.3	4.8	40.4	-1.3	-12.7
Cc1cc(C(=O)N/N=C/c2cccc([N+](=O)[O-])c2O)n[nH]1	15.3	-4.0	-1.5	39.5	-15.0	-16.9
Cc1cc(CSc2ccccc2)ccc1NC(=O)c1cccc([N+](=O)[O-])c1	49.1*	-9.8	6.3	26.6	-3.3	-1.8
CN(Cc1ccccc1)C(=O)c1cccc(NC(=O)C2CCCN(C(=O)OC(C)(C)C)C2)c1 (stereo unspecified)	38.4	x	19.0	15.7	-11.6	-15.3
O=c1oc2ccccc2cc1-c1cn2cccnc2n1	-19.4	7.1	5.9	66.3*	-11.0	-3.7
CCOc1cc(S(=O)(=O)NCc2cccs2)ccc1Cl	10.5	-11.8	5.2	9.6	-15.6	-4.4
COc1ccc(Cl)cc1C(=O)NNC(=S)NC(=O)c1cc(-c2ccc(Cl)cc2)nc2ccccc12	16.0	-2.6	37.5*	18.5	-4.9	-1.7
Cc1ccc(C(C)C)c2c1C(c1ccc3c(c1)OCO3)CC(=O)O2 (stereo unspecified)	44.6	x	47.0*	7.4	15.3	-16.3
CCOC(=O)C1(C)CCCN(C(=O)c2ccc(OC(F)F)cc2)C1 (stereo unspecified)	-12.3	x	0.4	x	x	x
CC(=O)Nc1cccc(-c2ccnc3c2CC(C(=O)Nc2ccc(Cl)cc2)O3)c1 (stereo unspecified)	1.4	x	6.5	x	x	x
COc1ccc(NC(=O)C2CCCN2S(=O)(=O)c2cccc3nsnc23)c(OC)c1 (stereo unspecified)	x	-12.8	x	56.7*	-12.5	-22.6
CN(CCCC(=O)NCCc1ccccc1)S(=O)(=O)c1ccc([N+](=O)[O-])cc1	1.6	0.0	5.3	46.0*	-7.0	-12.2
COc1ccc(CCNC(=O)c2ccc3c(c2)N(Cc2ccc(F)cc2)CCS3)c(OC)c1	0.4	9.3	16.4	45.7*	-12.1	-1.3
CCc1c(C2(O)CCCCC2)[nH]c2cc(C(F)(F)F)ccc12	x	-25.7	x	64.3*	45.2*	-3.5
CC(=O)NC(Cc1ccc(C)cc1)C(=O)NC1CCN(C(=O)NCc2ccccc2)CC1 (stereo unspecified)	-7.0	-14.8	1.4	x	x	x
O=S(=O)(NCc1ccc2c(c1)OCO2)c1ccc2oc3ccccc3c2c1	9.1	-4.2	12.8	52.3*	-7.6	-3.9
CN1CCc2c(c3ccccc3n2Cc2ccccc2)C1	-10.8	8.8	17.6	8.7	-30.4	-12.3
O=C1[C@@H](Oc2ccccc2)[C@@H](c2cnc3ccccc3c2)N1c1ccccc1	10.7	x	-0.7	40.7*	16.7	-10.2
O=[N+]([O-])c1ccc(-c2nc(Nc3cccc(O)c3)c3ccccc3n2)cc1	55.4*	18.1	5.9	16.0	-3.0	-1.5
COc1ccc(Nc2ccc([N+](=O)[O-])c3nonc23)c(OC)c1	-0.7	4.8	-3.9	50.5	-33.8	-16.5

High-throughput results deposited in PubChem BioAssay by The Scripps Research Institute Molecular Screening Center.
